Screening data deposited in PubChem BioAssay by several laboratories.
SR-BI DiI-HDL act: activators of SR-BI mediated DiI-HDL uptake, primary screen, ldlA[mSR-BI] CHO cells, DiI fluorescence | activation, % at 12.5 µM | AID 504775, 2011 | 320,000 compounds, 0.096% hits | 3 h; 100 = double the neutral-control signal;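 active means mean replicate activation of at least 60% and every replicate at or above 60%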;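 further: 0% = median plate neutral-control signal and 100% = twice that signal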
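Material: SR-BI-overexpressing, LDLR-lacking CHO cells; schedule: compound exposure 3 h, 37 °C; reagent: DiI-labelled HDL at 10 µg/mL final; technique: bottom-read fluorescence, 550/595 nm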
SR-BI DiI inh: inhibitors of SR-BI mediated HDL lipid uptake, primary screen, ldlA[mSR-BI] cells, fluorescence, single point; ldlA[mSR-BI] CHO cells, DiI-HDL uptake fluorescence, 3 h; inhibition, % at 12.5 µM; 320,000 compounds, 0.96% hits; AID 488896, 2010;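 active means mean replicate inhibition of at least 70% and a set share of replicates each scoring 70 or more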;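 further: 0% = median of neutral control wells and 100% = median of positive control wells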
Target sequence (Q61009 whole entry, looked up): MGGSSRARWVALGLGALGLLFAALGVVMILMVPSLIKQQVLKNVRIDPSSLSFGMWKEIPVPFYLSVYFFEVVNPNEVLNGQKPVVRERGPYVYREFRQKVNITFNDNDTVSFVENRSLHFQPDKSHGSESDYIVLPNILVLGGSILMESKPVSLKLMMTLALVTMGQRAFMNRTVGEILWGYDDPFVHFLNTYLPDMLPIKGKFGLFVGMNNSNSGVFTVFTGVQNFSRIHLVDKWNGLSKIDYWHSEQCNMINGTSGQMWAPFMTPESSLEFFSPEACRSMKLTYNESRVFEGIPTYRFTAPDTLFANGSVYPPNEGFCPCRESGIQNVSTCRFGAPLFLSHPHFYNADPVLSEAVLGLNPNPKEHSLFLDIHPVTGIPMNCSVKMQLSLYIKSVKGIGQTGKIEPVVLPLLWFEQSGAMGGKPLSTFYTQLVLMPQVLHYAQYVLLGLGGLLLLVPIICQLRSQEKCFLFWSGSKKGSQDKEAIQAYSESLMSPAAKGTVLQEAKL
NSD2 HMT inh: NSD2 histone methyltransferase inhibitors, primary screen, biochemical, AlphaScreen, single concentration, set 2 | NSD2 peptide methylation, 120 min | inhibition, % at 12.5 µM | 310,000 compounds, 0.54% hits | AID 743445, 2014; in the data active means inhibition above about 50%
ARNT-TACC3 inh: disruptors of ARNT/TACC3 protein interaction, primary screen, biochemical, AlphaScreen, single concentration | Transforming acidic coiled-coil-containing protein 3 (Homo sapiens), Q9Y6A5 | AlphaScreen His-ARNT PAS-B/GST-TACC3 binding, luminescence; TACC3 fragment carries E629A point mutation | inhibition, % at 9.99 µM | 390,000 compounds, 0.66% hits;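 active means mean inhibition of replicates at least 50% and at least half of replicates each reaching 50%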;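 further: 0% = complete ARNT plus TACC3 wells and 100% = ARNT alone without TACC3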
Xi reactivation: activators of inactive X chromosome reactivation, primary screen, imaging, XiGFP fibroblasts, GFP high-content imaging, set 2. activation, % at 7.58 µM. 360,000 compounds, 0.055% hits. AID 743238, 2013. XiGFP mouse fibroblasts, % GFP-positive cells imaging, 3 d; cells co-treated with 5-aza-dC sensitizer; scaled so ellipticine positive control = 100%;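 active means mean normalized replicate activation at least 10% and every replicate at or above 10%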;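 further: 0% = median of on-plate neutral control wells and 100% = ellipticine 6 µM median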
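System: SV40-immortalized XiGFP fibroblast cells, line 68-5-11 / Incubation: 3-day compound exposure, then 15 min fixation at room temperature / Compound: single concentration per compound, delivered by pin transfer / Buffer or medium: DMEM plus 5-aza-dC sensitizer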
HGIII-sPLA2 inh: human group III sPLA2 inhibitors, primary screen, biochemical, QFRET, BODIPY PC-A2 liposome substrate. Group 3 secretory phospholipase A2 (Homo sapiens), Q9NZ20. QFRET BODIPY PC-A2 liposome hydrolysis, fluorescence. inhibition, % at 12.2 µM. 370,000 compounds, 0.56% hits. AID 743126, 2013;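 active means inhibition above mean plus 3 SD of compounds lying within the high and low control bounds, cut at about 19% in these data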;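 further: 0% = median of test compound wells and 100% = no enzyme DMSO wells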
AlphaScreen art: AlphaScreen signal interference with preloaded methylated product, dose response, artefact control for NSD2 inhibitor project, biochemical, cherry-picked samples; AC35, µM (highest dose often 10 µM), inactives show at the highest dose activity change, negative = signal loss; AlphaScreen artifact counterscreen, preloaded methylated H4 peptide; AID 1053174, 2014; shares compounds with NSD2 HMT inh; 1,500 compounds, 9.4% hits; call rule not given here
An asterisk follows results filed as active; · = not tested or not shown. In the library only some 2% were active in any assay of this set; here they are far more common.

SMILES	SR-BI DiI-HDL act	SR-BI DiI inh	NSD2 HMT inh	ARNT-TACC3 inh	Xi reactivation	HGIII-sPLA2 inh	AlphaScreen art
COCCNC(=O)c1ccc(CN2CCc3ccccc3C2)cc1	32	-32	56*	-4	0	11	-4%
COc1ccc2nc(NC(=O)c3ccc([N+](=O)[O-])o3)sc2c1	-19	19	6	-3	0	8	·
Cc1ccc(C#N)c(SCc2ccccc2F)n1	·	·	60*	·	0	0	-1%
CO[C@H]1CC[C@H]2CCOc3c(C#N)cccc3C(=O)N(C)C[C@@H](OC)[C@@H](C)C(=O)N(C)C[C@H]1O2	·	·	·	-3	1	·	·
CCOC(=O)c1cc(-c2ccc(F)cc2)nc2c1c(=O)[nH]c(=O)n2Cc1ccccc1	·	·	86*	1	0	4	3%
C[C@@H]1CN([C@H](C)CO)C(=O)c2cc(NC(=O)NC3CCCCC3)ccc2O[C@H]1CN(C)C(=O)Nc1ccc(C(F)(F)F)cc1	·	·	·	-2	0	·	·
Cc1cc(C)c(O)c(-c2cc(C(=O)Nc3cccnc3)[nH]n2)c1	·	·	1	-4	0	-15	·
O=C([C@@H]1[C@@H](CO)[C@@H]2Cn3c(cccc3=O)[C@H]1N2S(=O)(=O)c1ccccc1F)N1CCOCC1	·	·	·	-5	0	·	·
Cc1ccccc1-c1nnc2n1N=C(c1ccc(O)c(O)c1)CS2	·	·	69*	·	·	-6	-8%
CCCNC(=O)N1CC2(C1)[C@@H](c1ccccc1)[C@@H](CO)N2Cc1ccc(Cl)cc1	·	·	·	·	0	·	·
CCOC(=O)C1=C(C)N(C)C(=S)NC1c1cccc(Cl)c1Cl (configuration not stated)	-22	22	-3	-7	0	13	·
CCOC(=O)c1ccc(NC(=O)CSc2ccc(-c3cccnc3)nn2)cc1	·	·	0	-4	0	-1	·
CCCc1cc(=O)n(-c2nc3ccccc3s2)[nH]1	6	-6	79*	10	0	-1	1%
Cc1cccc(OCC(=O)Nc2ccc(S(=O)(=O)Nc3cc(C)nc(C)n3)cc2)c1	12	-12	0	2	0	-14	·
O=C(C1CC1)N1CCc2[nH]c3ccccc3c2C1	-16	16	100*	7	·	-2	-3%
Nc1c(C(=O)OCC2CCCO2)c2nc3ccccc3nc2n1C1CCCCC1 (configuration not stated)	-35	35	76*	7	·	6	-7%
CC(=O)N(C1=C(N2CCOCC2)C(=O)c2ccccc2C1=O)c1ccc(C(=O)O)cc1	·	·	48	·	0	0	·
Cc1ccccc1NS(=O)(=O)c1cc2c(cc1C)N(C)CCO2	16	-16	·	-2	0	-1	·
CCCCCCCCn1cnc2c(N)c(C)c(C)cc21	-2	2	76*	4	·	0	-5%
CN1CCN(c2ccc([N+](=O)[O-])cc2C(=O)c2ccc(Br)cc2)CC1	-10	10	9	1	·	5	·
Nc1nc(N=Nc2ccc(O)cc2)cc(=O)[nH]1	·	·	9	·	0	3	·
Cn1c(C(=O)N2CCN(Cc3ccc4c(c3)OCO4)CC2)cc2sccc21	18	-18	6	18	·	-4	·
CN(C)Cc1cc(O)c(CN(C)C)cc1O	7	-7	86*	29	0	-3	1%
C[n+]1cccc2cccc([O-])c21	11	-11	103*	42	0	4	-2%
COc1ccc(C)cc1S(=O)(=O)N1CCCC(N2CCOCC2)C1 (configuration not stated)	18	-18	1	-4	0	-5	·
SMILES	SR-BI DiI-HDL act	SR-BI DiI inh	NSD2 HMT inh	ARNT-TACC3 inh	Xi reactivation	HGIII-sPLA2 inh	AlphaScreen art
Cc1cccc(NC(=O)CSCC(=O)NCc2cccc(C(F)(F)F)c2)c1	-18	18	98*	-5	0	-8	1%
Nc1nc(=S)c2ncn(C3OC(CO)C(O)C3O)c2[nH]1 (configuration not stated)	14	-14	52*	·	0	4	-9%
CCc1c(C)nc2ncnn2c1Nc1ccc(C)cc1	3	-3	55*	-3	0	12	-1%
N#CC1(NC(=O)CSc2nncn2-c2ccccc2F)CCCC1	13	-13	-3	1	1	-2	·
COc1ccc(/C=N/Nc2cc(N3CCCC3)nc(N3CCCC3)n2)cc1	-49	49	102*	·	0	8	-9%
CCOc1cc(/C=N/NC(=O)c2cc(-c3cccc(OC)c3)nc3ccccc23)ccc1O	·	·	4	·	0	-5	·
O=C(CN1CCN(Cc2ccccc2)CC1)N1CCCCCC1	11	-11	-1	-1	0	7	·
Nc1ccc2c(c1)C(=O)C(=O)c1ccccc1-2	-5	5	112*	21	·	9	-8%
CC1C/C(=C\c2cccnc2)C(=O)/C(=C/c2cccnc2)C1 (configuration not stated)	1	-1	58*	2	·	12	-8%
CC[n+]1c(/C=C/c2c[nH]c3ccccc23)ccc2cc(C)ccc21	-53	53	108*	27	103*	-94	-15%
O=C(NCCc1ccccn1)C1CCCN1S(=O)(=O)c1ccc(Cl)cc1 (configuration not stated)	·	·	119*	0	0	4	-1%
Nc1ccc2c3c(cccc13)C(=O)N(c1ccccc1)C2=O	6	-6	-2	·	1	-406	·
CC(=O)Nc1ccc(N(C(=O)CNC(=O)c2ccco2)C(C(=O)NCC2CCCO2)c2ccccc2)cc1 (configuration not stated)	1	-1	51*	-6	-1	0	1%
CCc1ccc(S(=O)(=O)/N=C2\C=C(Nc3ccc(O)cc3)C(=O)c3ccccc32)cc1	-63	63	29	44	·	·	·
O=C(O)CC1S/C(=N/N=C/c2ccc(-c3ccccc3[N+](=O)[O-])o2)NC1=O (configuration not stated)	20	-20	91*	22	·	0	1%
NC1=C(Br)C(=O)c2ncccc2C1=O	5	-5	101*	64*	0	11	5%
CCOc1cccc(C(=O)Nc2ccc(NC(=O)c3ccccc3)c(C)c2)c1	-65	65	2	-6	0	-1	·
